How the values were obtained:
Rattus norvegicus [1] = species on record: Rattus norvegicus; experiment: Tissue distribution in rat heart after 180 minutes (n=3); assay type: ADME, organism-based; conditions: in vivo, 3 h
Outline: (§1)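 Male Wistar rats (200-350 g) under ether anesthesia; radiotracer (3-5 μCi in 0.1 mL 50% aqueous ethanol) given iv. At 5, 30, 60 and 180 min, blood was drawn by cardiac puncture and animals were killed by cardiectomy. Organs were weighed and γ-counted against a 1:100 dilution of the injected dose. Results are given as % injected dose/g tissue; ratios are taken between tissue levels.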

Rattus norvegicus [2] = species on record: Rattus norvegicus; experiment: Tissue distribution in rat blood after 180 minutes (n=3); assay type: ADME, organism-based; conditions: in vivo, 3 h; outline: as §1
Rattus norvegicus [3] = species on record: Rattus norvegicus; experiment: Effect of vesamicol on the accumulation in rat brain in group 1 (n=3); assay type: ADME, organism-based; conditions: in vivo
Outline: (§2)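 Male Wistar rats (n = 4/group) given iv vehicle (100 μL 50% aqueous EtOH) or dl-vesamicol (1.01 μmol/kg); 15 min later iv radiotracer (2.0 μCi in 100 μL 50% aqueous EtOH); killed 30 min post-tracer. Blood by cardiac puncture, organs weighed and γ-counted vs 1:100 injected-dose dilution; % dose/g tissue (range); tissue/blood ratios.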

Rattus norvegicus [4] = species on record: Rattus norvegicus; experiment: Effect of vesamicol on the accumulation in rat lung in group 1 (n=3); assay type: ADME, organism-based; conditions: in vivo; outline: as §2
Rattus norvegicus [5] = species on record: Rattus norvegicus; experiment: Effect of vesamicol on the accumulation in rat brain in group 2 (n=3); assay type: ADME, organism-based; conditions: in vivo
Rattus norvegicus [6] = species on record: Rattus norvegicus; experiment: Effect of vesamicol on the accumulation in rat lung in group 2 (n=3); assay type: ADME, organism-based; conditions: in vivo
Rattus norvegicus [7] = species on record: Rattus norvegicus; experiment: Tissue distribution in rat heart after 5 minutes (n=3); assay type: ADME, organism-based; conditions: in vivo; outline: as §1
Rattus norvegicus [8] = species on record: Rattus norvegicus; experiment: Effect of vesamicol on the accumulation in rat kidney in group 2 (n=3); assay type: ADME, organism-based; conditions: in vivo
Rattus norvegicus [9] = species on record: Rattus norvegicus; experiment: Ratio of tissue distribution between rat brain and blood after 5 min; assay type: ADME, organism-based; conditions: brain, 5 min
Outline: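 Male Wistar rats (200-350 g) under ether anesthesia, iv radiotracer (3-5 μCi in 0.1 mL 50% aqueous ethanol). At 5, 30, 60, 180 min blood taken by cardiac puncture, animal killed by cardiectomy; organs weighed, γ-counted against 1:100 injected-dose dilution; % injected dose/g tissue; brain/blood ratio.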

Rattus norvegicus [10] = species on record: Rattus norvegicus; experiment: Tissue distribution in rat liver after 5 minutes (n=3); assay type: ADME, organism-based; conditions: in vivo
Outline: (§3)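 Male Wistar rats (200-350 g) under ether, iv [125I]tracer (3-5 μCi in 0.1 mL 50% aqueous EtOH). At 5, 30, 60 or 180 min, blood taken by cardiac puncture and the rat killed by cardiectomy. Organs weighed and γ-counted against 1:100 dilutions of the injected dose; results in % injected dose/g, with range.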

Rattus norvegicus [11] = species on record: Rattus norvegicus; experiment: Effect of vesamicol on the accumulation in rat heart in group 2 (n=3); assay type: ADME, organism-based; conditions: in vivo; outline: as §2
Rattus norvegicus [12] = species on record: Rattus norvegicus; experiment: Effect of vesamicol on the accumulation in rat muscle in group 1 (n=3); assay type: ADME, organism-based, Muscle tissue; conditions: in vivo; outline: as §2
Rattus norvegicus [13] = species on record: Rattus norvegicus; experiment: Effect of vesamicol on the accumulation in rat thyroid in group 2 (n=3); assay type: ADME, organism-based, Thyroid gland; conditions: in vivo; outline: as §2
Rattus norvegicus [14] = species on record: Rattus norvegicus; experiment: Tissue distribution in rat thyroid after 180 minutes (n=3); assay type: ADME, organism-based, Thyroid gland; conditions: in vivo, 3 h; outline: as §1
Rattus norvegicus [15] = species on record: Rattus norvegicus; experiment: Tissue distribution in rat brain after 60 minutes (n=3); assay type: ADME, organism-based; conditions: in vivo, 1 h; outline: as §1
Rattus norvegicus [16] = species on record: Rattus norvegicus; experiment: Tissue distribution in rat liver after 180 minutes (n=3); assay type: ADME, organism-based; conditions: in vivo, 3 h; outline: as §3
Rattus norvegicus [17] = species on record: Rattus norvegicus; experiment: Tissue distribution in rat gonads after 30 minutes (n=3); assay type: ADME, organism-based, Gonad; conditions: in vivo, 0.5 h; outline: as §1
Rattus norvegicus [18] = species on record: Rattus norvegicus; experiment: Tissue distribution in rat kidney after 60 minutes (n=3); assay type: ADME, organism-based; conditions: in vivo, 1 h; outline: as §1
Rattus norvegicus [19] = species on record: Rattus norvegicus; experiment: Tissue distribution in rrat heart after 60 minutes (n=3); assay type: ADME, organism-based; conditions: in vivo, 1 h; outline: as §1
Rattus norvegicus [20] = species on record: Rattus norvegicus; experiment: Effect of vesamicol on the accumulation in rat liver in group 1 ([…]); assay type: ADME, organism-based; conditions: in vivo; outline: as §2
Rattus norvegicus [21] = species on record: Rattus norvegicus; experiment: Ratio of tissue distribution between rat heart and blood after 60 min; assay type: ADME, organism-based; conditions: other tissue, 1 h; outline: as §1
Rattus norvegicus [22] = species on record: Rattus norvegicus; experiment: Effect of vesamicol on the accumulation in rat thyroid in group 1 (n=3); assay type: ADME, organism-based, Thyroid gland; conditions: in vivo; outline: as §2
[23] = Ratio of tissue distribution between rat heart and blood after 180 min; assay type: ADME, organism-based; outline: as §1
Rattus norvegicus [24] = species on record: Rattus norvegicus; experiment: Effect of vesamicol on the accumulation in rat muscle in group 2 (n=3); assay type: ADME, organism-based, Muscle tissue; conditions: in vivo; outline: as §2
Rattus norvegicus [25] = species on record: Rattus norvegicus; experiment: Tissue distribution in rat brain after 30 minutes (n=3); assay type: ADME, organism-based; conditions: in vivo, 0.5 h; outline: as §1
Rattus norvegicus [26] = species on record: Rattus norvegicus; experiment: Ratio of tissue distribution between rat heart and blood after 5 min; assay type: ADME, organism-based; conditions: other tissue, 5 min; outline: as §1
Rattus norvegicus [27] = species on record: Rattus norvegicus; experiment: Ratio of tissue distribution between rat brain and blood after 60 min; assay type: ADME, organism-based; conditions: 1 h; outline: as §1
Rattus norvegicus [28] = species on record: Rattus norvegicus; experiment: Effect of vesamicol on the accumulation in rat gonads in group 2 (n=3); assay type: ADME, organism-based; conditions: in vivo; outline: as §2
[29] = Ratio of effect of vesamicol on the accumulation between rat brain and blood in group 2; assay type: ADME, organism-based; outline: as §2
Rattus norvegicus [30] = species on record: Rattus norvegicus; experiment: Tissue distribution in rat blood after 5 minutes (n=3); assay type: ADME, organism-based; conditions: in vivo; outline: as §1
Rattus norvegicus [31] = species on record: Rattus norvegicus; experiment: Effect of vesamicol on the accumulation in rat spleen in group 1 (n=3); assay type: ADME, organism-based; conditions: in vivo; outline: as §2
Rattus norvegicus [32] = species on record: Rattus norvegicus; experiment: Tissue distribution in rat muscle after 30 minutes (n=3); assay type: ADME, organism-based; conditions: in vivo, 0.5 h; outline: as §3
Rattus norvegicus [33] = species on record: Rattus norvegicus; experiment: Tissue distribution in rat thyroid after 30 minutes (n=3); assay type: ADME, organism-based, Thyroid gland; conditions: in vivo, 0.5 h; outline: as §1
Rattus norvegicus [34] = species on record: Rattus norvegicus; experiment: Tissue distribution in rat liver after 60 minutes (n=3); assay type: ADME, organism-based; conditions: in vivo, 1 h; outline: as §1
Rattus norvegicus [35] = species on record: Rattus norvegicus; experiment: Tissue distribution in rat heart after 30 minutes (n=3); assay type: ADME, organism-based; conditions: in vivo, 0.5 h; outline: as §3

O[C@@H]1CCN(Cc2cccc([125I])c2)C[C@H]1N1CCC(c2ccccc2)CC1 (stereo in doubt; (-))
Dose/g (Rattus norvegicus [1]): 0.5% | Dose/g (Rattus norvegicus [2]): 0.1% | Dose/g (Rattus norvegicus [3]): 0.68% | Dose/g (Rattus norvegicus [4]): 2.36% | Dose/g (Rattus norvegicus [5]): 0.34% | Dose/g (Rattus norvegicus [6]): 1.59% | Dose/g (Rattus norvegicus [7]): 1.32% | Dose/g (Rattus norvegicus [8]): 1.13% | Ratio (Rattus norvegicus [9]): 4.27 | Dose/g (Rattus norvegicus [10]): 2.07% | Dose/g (Rattus norvegicus [11]): 0.3% | Dose/g (Rattus norvegicus [12]): 0.18% | Dose/g (Rattus norvegicus [13]): 4.56% | Dose/g (Rattus norvegicus [14]): 11.55% | Dose/g (Rattus norvegicus [15]): 0.83% | Dose/g (Rattus norvegicus [16]): 2.23% | Dose/g (Rattus norvegicus [17]): 0.23% | Dose/g (Rattus norvegicus [18]): 3.13% | Dose/g (Rattus norvegicus [19]): 0.58% | Dose/g (Rattus norvegicus [20]): 1.91% | Ratio (Rattus norvegicus [21]): 5.97 | Dose/g (Rattus norvegicus [22]): 2.62% | Kp at 3 h [23]: 5.32 | Dose/g (Rattus norvegicus [24]): 0.16% | Dose/g (Rattus norvegicus [25]): 0.99% | Ratio (Rattus norvegicus [26]): 6.07 | Ratio (Rattus norvegicus [27]): 8.51 | Dose/g (Rattus norvegicus [28]): 0.16% | Kp [29]: 5.59 | Dose/g (Rattus norvegicus [30]): 0.22% | Dose/g (Rattus norvegicus [31]): 1.05% | Dose/g (Rattus norvegicus [32]): 0.3% | Dose/g (Rattus norvegicus [33]): 3.15% | Dose/g (Rattus norvegicus [34]): 2.63% | Dose/g (Rattus norvegicus [35]): 0.75%
